Legend:
[1] = In vitro release study by dialysis method; assay type: physicochemical
Outline: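 Micelles, free parent drug, or free prodrug were placed in a 20 kDa MWCO dialysis cassette against 500 mL PBS (20 mM, pH 7.4) at 37 °C. The sink was refreshed at each sampling. Free prodrug was taken from a 6 mM Tween 80/ethanol (1:4) stock and diluted in HEPES saline to a final 100 μM. Cassette contents were sampled over time and quantified by HPLC. Ct/C0 = e^–kt was fitted by nonlinear regression, and t1/2 = 0.693/k.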

[2] = system: human pancreatic cancer BxPC-3 cells; assay: Cell proliferation assay; assay type: cell-based; details: BXPC-3, 72 h
Outline: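 BxPC-3 cells were grown in RPMI with 10% FBS and penicillin/streptomycin at 37 °C under 5% CO2, then seeded in 96-well plates. Stocks were 1 mM (parent drug in PBS, prodrug in DMSO). Cells were exposed to 10–150 nM free or micellar test compound for 72 h. They were then fixed with 1% glutaraldehyde, stained with 0.1% crystal violet and dissolved in 10% acetic acid, with absorbance read at 595 nm. Viability was expressed as % of untreated wells.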

[3] = system: cytidine deaminase and cathepsin B; assay type: in vitro ADME, human; details: by 1 h; cathepsin B 5 U/mL, cytidine deaminase 15 μg/mL, pH 6.5, 37 °C
[4] = Pharmacokinetic study in mice bearing BxPC-3 xenografts; assay type: in vivo
Outline: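 Female nude mice carried BxPC-3 subcutaneous xenografts of 100–300 mm3 (3 per group). Mice received iv 25 mg/kg parent-drug equivalent as free drug in PBS, free prodrug in Tween 80/ethanol:PBS (1:4), or micelles. Retro-orbital blood was taken at 3–90 min. Samples were quenched with acetic acid, precipitated with acetonitrile, and analyzed by HPLC with internal standards for prodrug, parent and deaminated metabolite. t1/2, CLT and Vd,ss came from noncompartmental analysis.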

[5] = system: BxPC-3 xenografts; assay: Antitumor efficacy study in mice bearing BxPC-3 xenografts; assay type: in vivo; details: iv 10 mg/kg gemcitabine equivalent on days 0, 3, 7, 10
Outline: (§1)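 Female athymic nude mice (nu/nu, 5–6 weeks) received subcutaneous BxPC-3 cells (2 × 10^6 in matrigel/RPMI) in each flank. At 50–100 mm3, mice were randomized to untreated, free parent drug in PBS, or micellar prodrug groups (4 per group). Dosing was iv 10 mg/kg parent-drug equivalent on days 0, 3, 7 and 10. Tumor volume was measured by caliper as 1/2 × length × width², and body weight was tracked. Groups were compared by t-test.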

[6] = Body weight of treated mice in the efficacy study; assay type: in vivo; details: iv 10 mg/kg gemcitabine equivalent twice weekly for 2 weeks
Outline: as §1

[7] = system: tumor cells with wild-type hENT1 and deoxycytidine kinase; details: cell culture, tumor cells with wild-type hENT1 and deoxycytidine kinase ref 36; cited from earlier work
[8] = female, athymic nude (nu/nu), mouse, plasma, iv, 25 mg/kg

Question: Which results are given for `Nc1ccn([C@@H]2O[C@H](CO)[C@@H](O)C2(F)F)c(=O)n1` [gemcitabine, 2′,2′-difluorocytidine]?
Answer: release half-life (t1/2,release) ([1]; dialysis): about 15 min; t1/2,release ([1]; dialysis 20 kDa MWCO, PBS pH 7.4, 37 °C, 0.693/k): 14.4 min; release rate constant ([1]; dialysis 20 kDa MWCO, PBS pH 7.4, 37 °C, free GemC18 in Tween 80/ethanol): 2.920 h^–1; EC50 [2]: 25 nM; conversion to dFdU [3]: 80%; AUC [4, 8]: 18.8 µM·h; Vd [4, 8]: 1.06 ± 0.132 L/kg; CLT of gemcitabine ([4]; plasma gemcitabine, iv 25 mg/kg, mice): 84.0 ± 4.0 mL/kg/min; effect on tumor growth [5]: unable to arrest the tumor growth; body weight / overt toxicity [6]: no overt toxicity; EC50 [7]: low nanomolar range

Reference: paper PMC3993932 (Molecular Pharmaceutics, 2014)
